Values belong to the molecule of their own block, whether it stands above or below them. The source made the active and inactive calls. No cut-off for these calls is given here.
How the values were obtained:
Pseudomonas aeruginosa [1] = assay: Antimicrobial activity against Pseudomonas aeruginosa ATCC 15692 assessed as zone of inhibition at 2 mg/ml after 24 hrs by agar well diffusion method; type: functional; details: for zone of inhibition at 2000 µg/mL: read-out: DIZ
In short: (§1)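 Preliminary agar well-diffusion screen run against a panel of eight Gram-positive and Gram-negative test microbes.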

Pseudomonas aeruginosa [2] = assay: Antimicrobial activity against Pseudomonas aeruginosa ATCC 15692 assessed as reduction in microbial growth at 1.1 to 33.4 ug/ml after 24 hrs by broth microdilution method; type: functional, organism-based; details: dose microg/ml 1.1-33.4, time 24.0 hrs
In short: (§2)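 P. aeruginosa growth-inhibition assay in broth. Each compound was tested at final concentrations of 1.1, 2.1, 4.2, 8.4, 16.7 and 33.4 μg/mL. The read-out is the extent of growth inhibition at each concentration.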

Bacillus spizizenii [3] = assay: Inhibition of swarming motility of Bacillus subtilis subsp. spizizenii ATCC 6633 at 10 uM after 24 hrs; type: functional, organism-based
[4] = test system: Staphylococcus epidermidis; assay: Antimicrobial activity against Staphylococcus epidermidis ATCC 14990 assessed as zone of inhibition at 2 mg/ml after 24 hrs by agar well diffusion method; type: functional; details: for zone of inhibition at 2000 µg/mL: read-out: DIZ; in short: as §1
Pseudomonas aeruginosa [5] = assay: Antimicrobial activity against Pseudomonas aeruginosa ATCC 15692 assessed as reduction in microbial growth at 0.25 times of MIC concentration after 2 to 24 hrs by time kill assay; type: functional, organism-based; details: time 2.0 hrs
In short: (§3)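 Time-kill study against P. aeruginosa with compound at 1/4 MIC, MIC and 4 × MIC. Viable counts were followed as log CFU over a 24 h period, with sampling from 2 h onward. Ciprofloxacin served as the positive control.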

Pseudomonas aeruginosa [6] = assay: Antimicrobial activity against Pseudomonas aeruginosa ATCC 15692 assessed as reduction in microbial growth after 24 hrs by broth microdilution method; type: functional; in short: as §2
Pseudomonas aeruginosa [7] = assay: Antimicrobial activity against Pseudomonas aeruginosa ATCC 15692 assessed as reduction in microbial growth at 4 times of MIC concentration after 24 hrs by time kill assay; type: functional, organism-based; in short: as §3
Pseudomonas aeruginosa [8] = assay: Antimicrobial activity against Pseudomonas aeruginosa ATCC 15692 assessed as reduction in microbial growth at 2.1 to 33.4 ug/ml after 24 hrs by broth microdilution method relative to control; type: functional; details: dose microg/ml 2.1-33.4; in short: as §2
Staphylococcus aureus = assay: Antimicrobial activity against Staphylococcus aureus ATCC 12600 assessed as zone of inhibition at 2 mg/ml after 24 hrs by agar well diffusion method; type: functional; details: for zone of inhibition at 2000 µg/mL: read-out: DIZ; in short: as §1
Bacillus spizizenii [9] = assay: Antimicrobial activity against Bacillus subtilis subsp. spizizenii ATCC 6633 assessed as zone of inhibition at 2 mg/ml after 24 hrs by agar well diffusion method; type: functional; details: for zone of inhibition at 2000 µg/mL: read-out: DIZ; in short: as §1
Pseudomonas aeruginosa [10] = assay: Antimicrobial activity against Pseudomonas aeruginosa ATCC 15692 assessed as reduction in microbial growth at MIC concentration after 10 hrs by time kill assay; type: functional, organism-based; in short: as §3

SMILES: O=C(O)c1cn(C2CC2)c2cc(N3CCNCC3)c(F)cc2c1=O [CIPROFLOXACIN]
zone of inhibition at 2000 µg/mL (Pseudomonas aeruginosa [1]): 35 mm

SMILES: CSC(SC)c1c(C)c2ccccc2[nH]c1=O
Activity (Pseudomonas aeruginosa [2]): inactive | swarming motility inhibition (active/not active) (Bacillus spizizenii [3]): inactive

MIC (Pseudomonas aeruginosa [6]): 33 µg/mL
SMILES: CCCC/C=C/Cc1cc(=O)c2ccccc2[nH]1
Activity (Pseudomonas aeruginosa [2]): Active | zone of inhibition at 2000 µg/mL (Pseudomonas aeruginosa [1]): 35 mm | zone of inhibition at 2000 µg/mL [4]: 24 mm | Activity (Pseudomonas aeruginosa [5]): Active | swarming motility inhibition (active/not active) (Bacillus spizizenii [3]): Active | Activity (Pseudomonas aeruginosa [7]): Active | inhibition (INH) (Pseudomonas aeruginosa [8]): 37% | zone of inhibition at 2000 µg/mL (Staphylococcus aureus): 9 mm | zone of inhibition at 2000 µg/mL (Bacillus spizizenii [9]): 9 mm | Activity (Pseudomonas aeruginosa [10]): Active

SMILES: CCSC(SCC)c1c(C)c2ccccc2[nH]c1=O
Activity (Pseudomonas aeruginosa [2]): inactive | swarming motility inhibition (active/not active) (Bacillus spizizenii [3]): inactive

SMILES: CCS/C=C/c1cc(=O)c2ccccc2[nH]1
Activity (Pseudomonas aeruginosa [2]): inactive | diameter of the inhibition zone (DIZ) (Pseudomonas aeruginosa [1]): inactive | diameter of the inhibition zone (DIZ) [4]: inactive | swarming motility inhibition (active/not active) (Bacillus spizizenii [3]): inactive | zone of inhibition at 2000 µg/mL (Staphylococcus aureus): 13 mm | diameter of the inhibition zone (DIZ) (Bacillus spizizenii [9]): inactive

SMILES: CS/C=C/c1cc(=O)c2ccccc2[nH]1
Activity (Pseudomonas aeruginosa [2]): inactive | diameter of the inhibition zone (DIZ) (Pseudomonas aeruginosa [1]): inactive | diameter of the inhibition zone (DIZ) [4]: inactive | swarming motility inhibition (active/not active) (Bacillus spizizenii [3]): inactive | diameter of the inhibition zone (DIZ) (Staphylococcus aureus): inactive | zone of inhibition at 2000 µg/mL (Bacillus spizizenii [9]): 23 mm

SMILES: CCO/C=C/c1cc(=O)c2ccccc2[nH]1
swarming motility inhibition (active/not active) (Bacillus spizizenii [3]): inactive

SMILES: COC(OC)c1c(C)c2ccccc2[nH]c1=O
swarming motility inhibition (active/not active) (Bacillus spizizenii [3]): inactive

SMILES: CSc1ccc(Cc2cc(=O)c3ccccc3[nH]2)cc1
Activity (Pseudomonas aeruginosa [2]): inactive | zone of inhibition at 2000 µg/mL (Pseudomonas aeruginosa [1]): 29 mm | diameter of the inhibition zone (DIZ) [4]: inactive | swarming motility inhibition (active/not active) (Bacillus spizizenii [3]): Active | diameter of the inhibition zone (DIZ) (Staphylococcus aureus): inactive | diameter of the inhibition zone (DIZ) (Bacillus spizizenii [9]): inactive

SMILES: CN[C@H](CC(C)C)C(=O)N[C@H]1C(=O)N[C@@H](CC(N)=O)C(=O)N[C@H]2C(=O)N[C@H]3C(=O)N[C@H](C(=O)N[C@H](C(=O)O)c4cc(O)cc(O)c4-c4cc3ccc4O)[C@H](O)c3ccc(c(Cl)c3)Oc3cc2cc(c3O[C@@H]2O[C@H](CO)[C@@H](O)[C@H](O)[C@H]2O[C@H]2C[C@](C)(N)[C@H](O)[C@H](C)O2)Oc2ccc(cc2Cl)[C@H]1O [VANCOMYCIN]
zone of inhibition at 2000 µg/mL (Bacillus spizizenii [9]): 19 mm

SMILES: CC1(C)S[C@@H]2[C@H](NC(=O)[C@H](N)c3ccccc3)C(=O)N2[C@H]1C(=O)O [AMPICILLIN]
zone of inhibition at 2000 µg/mL [4]: 29 mm | zone of inhibition at 2000 µg/mL (Staphylococcus aureus): 39 mm

SMILES: COCc1c(C)c2ccccc2[nH]c1=O
swarming motility inhibition (active/not active) (Bacillus spizizenii [3]): Active

SMILES: Cn1c(Cc2ccccc2)cc(=O)c2ccccc21
Activity (Pseudomonas aeruginosa [2]): inactive | swarming motility inhibition (active/not active) (Bacillus spizizenii [3]): inactive

SMILES: O=c1cc(Cc2ccccc2)[nH]c2ccccc12
Activity (Pseudomonas aeruginosa [2]): inactive | swarming motility inhibition (active/not active) (Bacillus spizizenii [3]): Active

SMILES: CCOC(OCC)c1c(C)c2ccccc2[nH]c1=O
swarming motility inhibition (active/not active) (Bacillus spizizenii [3]): inactive

SMILES: Cc1c(CN(C)C)c(=O)[nH]c2ccccc12
swarming motility inhibition (active/not active) (Bacillus spizizenii [3]): Active

SMILES: CO/C=C/c1cc(=O)c2ccccc2[nH]1
swarming motility inhibition (active/not active) (Bacillus spizizenii [3]): inactive

SMILES: CCCC/C=C/Cc1cc(=O)c2ccccc2n1C
swarming motility inhibition (active/not active) (Bacillus spizizenii [3]): Active

SMILES: CS/C=C\c1cc(=O)c2ccccc2[nH]1
swarming motility inhibition (active/not active) (Bacillus spizizenii [3]): inactive

SMILES: CSc1ccc(Cc2cc(=O)c3ccccc3n2C)cc1
Activity (Pseudomonas aeruginosa [2]): inactive | zone of inhibition at 2000 µg/mL (Pseudomonas aeruginosa [1]): 36 mm | diameter of the inhibition zone (DIZ) [4]: inactive | swarming motility inhibition (active/not active) (Bacillus spizizenii [3]): Active | diameter of the inhibition zone (DIZ) (Staphylococcus aureus): inactive | diameter of the inhibition zone (DIZ) (Bacillus spizizenii [9]): inactive

SMILES: CSCc1c(C)c2ccccc2[nH]c1=O
swarming motility inhibition (active/not active) (Bacillus spizizenii [3]): Active

SMILES: CCSCc1c(C)c2ccccc2[nH]c1=O
swarming motility inhibition (active/not active) (Bacillus spizizenii [3]): Active

— ChEMBL document CHEMBL4699571, “Synthesis of Natural and Unnatural Quinolones Inhibiting the Growth and Motility of Bacteria” (2020)
